Bioassay records: PubChem, several laboratories
The list is not random: actives were taken first. Their share in the collection is about 2.2%.
PvdQ inh: P. aeruginosa PvdQ acylase inhibition. purified PvdQ acylase, fluorescence plate reader. inhibition, % at 10 µM. 340,000 compounds, 0.063% hits. AID 488965; in the data active = inhibition above about 30%, passing the limit was not always enough
PHOSPHO1 block: blocks human PHOSPHO1 phosphatase activity; Q8TCT1; recombinant PHOSPHO1, absorbance phosphatase assay; inhibition, % at 13.3 µM; 290,000 compounds, 1.1% hits; AID 1565; in the data active = inhibition above about 60%
Target sequence (Q8TCT1 whole entry, looked up): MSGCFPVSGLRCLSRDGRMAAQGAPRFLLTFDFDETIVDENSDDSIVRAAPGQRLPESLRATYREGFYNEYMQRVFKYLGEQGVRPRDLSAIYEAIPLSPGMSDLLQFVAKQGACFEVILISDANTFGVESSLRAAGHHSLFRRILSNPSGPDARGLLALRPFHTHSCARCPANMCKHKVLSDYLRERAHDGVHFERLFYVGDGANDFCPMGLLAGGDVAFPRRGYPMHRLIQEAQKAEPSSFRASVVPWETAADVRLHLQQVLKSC
IMP-1 inh-1: blocks Pseudomonas aeruginosa IMP-1 metallo-beta-lactamase. 290,000 compounds, 0.45% hits. inhibition, % at 5.6 µM. AID 1556. purified IMP-1, nitrocefin hydrolysis, epi-absorbance fluorescence;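 active = inhibition above the mean plus 3 SD of all compounds in the same screening run, cut at about 4.5% in these data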
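assay system = purified recombinant IMP-1 metallo-beta-lactamase enzyme | schedule = 15 min preincubation plus 25 min reaction at 25 °C | signal = Epi-absorbance fluorescence, 480 nm excitation, 530 nm emission | read-out basis = percent inhibition from optical density relative to buffer-blank wells | controls = IMP-1 with DMSO as 0%, enzyme-free DMSO as 100%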
Yeast superoxide: caloric restriction mimetics inhibiting age-related superoxide in yeast; S. cerevisiae aged cells, superoxide DHE fluorescence; stronger effect = lower value; superoxide response (% of plate mean), % at 10 µM; 330,000 compounds, 0.18% hits; AID 2690;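 active = superoxide response under a set limit, about three screen SD below normal, cut at about 65% in these data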;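 also: yeast aged for seven days with compound at 30 °C before DHE staining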
VIM-2 inhibitor: blocks Pseudomonas aeruginosa VIM-2 metallo-beta-lactamase | inhibition, % at 5.6 µM | 290,000 compounds, 0.89% hits | purified VIM-2, nitrocefin hydrolysis, epi-absorbance fluorescence;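 active = inhibition above the mean of all tested compounds plus 3 SD, cutoff set per screening run, cut at about 7.5% in these data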;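 also: red hydrolysis product quenches plate fluorescence so inhibitors raise well fluorescence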
IMP-1 inh-2: selectivity counter-screen for VIM-2 inhibitors: IMP-1 metallo-beta-lactamase inhibitors | 1,300 tested, under 10 active | purified IMP-1, nitrocefin hydrolysis, epi-absorbance fluorescence | shares compounds with VIM-2 inhibitor | inhibition, % at 5.6 µM; call rule not given here
VIM-2 FRET ctr: inhibits VIM-2 in FRET assay to exclude epi-absorbance artifacts | purified VIM-2, CCF2 FRET substrate hydrolysis | inhibition, % at 5.6 µM | shares compounds with VIM-2 inhibitor | 1,300 compounds, 23% hits;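 active = inhibition above the mean of all tested compounds plus 3 SD, cut at about 19% in these data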
TEM-1 inh: TEM-1 inhibition, counter-screen for VIM-2 inhibitors; shares compounds with VIM-2 inhibitor; Purified TEM-1, nitrocefin hydrolysis, epi-absorbance fluorescence; 1,300 compounds, 3% hits; AID 1866; inhibition, % at 5.6 µM;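 active = inhibition above that campaign's mean inhibition plus 3 SD, cut at about 0.46% in these data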
Target sequence (P62593 whole entry, looked up): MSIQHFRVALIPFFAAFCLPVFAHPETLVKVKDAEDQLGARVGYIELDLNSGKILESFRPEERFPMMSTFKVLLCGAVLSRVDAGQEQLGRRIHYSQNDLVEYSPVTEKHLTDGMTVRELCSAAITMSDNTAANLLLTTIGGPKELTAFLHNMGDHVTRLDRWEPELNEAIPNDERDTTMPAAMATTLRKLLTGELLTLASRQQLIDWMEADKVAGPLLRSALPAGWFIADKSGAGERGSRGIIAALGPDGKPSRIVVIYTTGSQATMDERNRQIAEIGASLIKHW
VIM-2 confirm 2: confirmation of P. aeruginosa VIM-2 metallo-beta-lactamase inhibitors. purified VIM-2, nitrocefin hydrolysis, epi-absorbance. shares compounds with VIM-2 inhibitor. AID 2187. inhibition, % at 5.6 µM. 1,300 compounds, 96% hits;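 active = inhibition of the VIM-2 beta-lactamase enzyme above about 11% from the earlier first-round screen, limit read from the data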
Hits are given with their value; i = inactive; nt = no result given.

SMILES	PvdQ inh	PHOSPHO1 block	IMP-1 inh-1	Yeast superoxide	VIM-2 inhibitor	IMP-1 inh-2	VIM-2 FRET ctr	TEM-1 inh	VIM-2 confirm 2
CCOc1ccccc1C(=O)Nc1ccc(S(=O)(=O)N2CCN(C)CC2)cc1	i	i	i	i	18	i	i	i	31
CCN=c1scc(-c2ccco2)n1/N=C/c1ccc(OC)c(O)c1	i	i	i	i	i	nt	nt	nt	nt
CC1=Nc2ccc(C)cc2/C1=C/c1c(N)n2nc(CC(=O)N3CCOCC3)sc2nc1=O	i	i	i	i	12	i	22	i	16
COc1ccc(C(=O)CNc2ccc(C)cc2C)cc1	i	i	i	i	i	nt	nt	nt	nt
O=C(CCN1CCOCC1)NC1CCCN(Cc2ccccc2F)C1 (configuration not stated)	i	i	i	i	i	nt	nt	nt	nt
NC(=O)SCC(=O)Nc1ccccc1C(=O)O	i	i	i	i	13	i	50	i	31
CC(=O)N1CN(CCCn2ccnc2)Cc2c1sc1c2CCCC1	i	i	i	i	26.5	i	i	i	46.1
O=C(COc1ccc2c3c(c(=O)oc2c1)CCC3)Nc1ccc(CN2CCOCC2)cc1	i	i	i	i	18	i	i	i	27
COc1ccccc1NC(=O)C(C)OC(=O)C1CCC(C(C)(C)C)CC1 (configuration not stated)	i	nt	nt	i	nt	nt	nt	nt	nt
Cc1nnc(N2CCN(c3ccccc3)CC2)c2nn(-c3ccccc3F)c(C)c12	nt	nt	i	nt	i	nt	nt	nt	nt
COc1cc(C(=O)Nc2cccc(-n3cnnn3)c2)cc(OC)c1OC	i	i	i	i	i	nt	nt	nt	nt
Cc1nn2c(N3CCN(C)CC3)c3c(nc2c1-c1ccccc1)CCCC3	nt	i	i	i	26.2	i	i	i	54.8
O=C(O)c1cccc2c1C(=O)c1ccccc1-2	i	i	i	i	13.7	i	31.4	i	16.9
N#Cc1ccccc1OCC(=O)NC(=O)NCc1ccco1	i	i	i	i	i	nt	nt	nt	nt
CCCn1c2ccc(F)cc2c2nnc(SCCN3CCOCC3)nc21	i	nt	i	i	i	nt	nt	nt	nt
CC(=O)N/N=C/c1cc(C(C)C)cc(/C=N/NC(C)=O)c1O	i	i	i	i	34	i	i	i	47
Cc1cccc(-c2cc3nc(C)cc(NCCCn4ccnc4)n3n2)c1	i	i	i	i	47.8	i	i	i	60.0
Cc1c(OCC(=O)NC2CC(C)(C)NC(C)(C)C2)ccc2c3c(c(=O)oc12)CCC3	i	i	i	i	32.3	i	i	i	44.2
c1cncc(Nc2nc(-c3cccnc3)cs2)c1	i	i	i	i	12.2	i	i	i	41.2
CN(CC1COc2ccccc2O1)C(=O)c1ccc(Cl)c(S(=O)(=O)N2CCCCCC2)c1 (configuration not stated)	i	nt	nt	i	nt	nt	nt	nt	nt
CSCCC(NC(=O)c1ccccc1Br)C(=O)NCC(c1ccco1)N1CCCCC1 (configuration not stated)	i	nt	nt	i	nt	nt	nt	nt	nt
Cc1ccc(S(=O)(=O)n2cc(CO)c3ccccc32)cc1	i	nt	nt	nt	nt	nt	nt	nt	nt
CCOC(=O)c1c(-c2ccc(-c3ccccc3)cc2)csc1NC(=O)CNCCN(C)C	i	i	i	i	17	i	i	i	27
c1ccc2nc(-c3ccc(-n4ccnc4)cc3)ccc2c1	i	i	i	i	38	i	i	i	47
O=C(COC(=O)Cc1ccsc1)Nc1ccc(Br)cc1F	i	nt	nt	i	nt	nt	nt	nt	nt
SMILES	PvdQ inh	PHOSPHO1 block	IMP-1 inh-1	Yeast superoxide	VIM-2 inhibitor	IMP-1 inh-2	VIM-2 FRET ctr	TEM-1 inh	VIM-2 confirm 2
CCOC(=O)c1cnc2c(ccc3ccccc32)c1NCCCN(C)C	i	i	i	i	25.3	i	i	i	34.9
CC(Oc1ccc2c3c(c(=O)oc2c1)CCC3)C(=O)NCCCn1ccnc1 (configuration not stated)	i	i	i	i	27	i	i	i	39
O=C(Cn1cc(Cl)c([N+](=O)[O-])n1)NCCC1=CCCCC1	i	i	i	i	i	nt	nt	nt	nt
CCCn1c2ccc(C)cc2c2nnc(SCCN3CCCCC3)nc21	i	i	i	nt	22.1	i	i	i	21.4
COc1ccc(/C=C(/NC(=O)c2ccc(OC)c(OC)c2)C(=O)NCCCn2ccnc2)cc1	i	i	i	i	i	nt	nt	nt	nt
NC(=O)COc1cc2oc(=O)c3c(c2cc1Cl)CCCC3	i	i	i	i	14	i	i	i	19
COc1ccc(-n2c(C)cc(/C=C3\SC(=S)N(Cc4ccco4)C3=O)c2C)cc1	i	i	i	i	i	nt	nt	nt	nt
O=C1CSC(=S)N1N=Cc1ccc2c(c1)OCO2	i	nt	nt	nt	nt	nt	nt	nt	nt
O=c1cc(-c2ccncc2)oc2c1ccc1ccccc12	i	i	i	i	17	i	i	i	23
Cc1cc(C)cc(NC(=O)Cn2ncn3c(cc4ccccc43)c2=O)c1	i	i	i	i	i	nt	nt	nt	nt
Cc1ccc2c(c1)c1nnc(SCC(=O)NC3CC3)nc1n2C	i	i	i	i	16.6	i	i	i	27.9
Cc1c(Cl)c(-c2n[nH]c(=S)n2CC(C)C)nn1C	i	i	i	i	i	nt	nt	nt	nt
COc1ccc2nc3cc(Cl)ccc3c(Nc3cc(CN4CCCC4)c(O)c(CN4CCCC4)c3)c2n1	nt	i	i	i	21	i	i	i	33
COc1ccc2c(c1)c1nnc(SCC(=O)NC3CC3)nc1n2C	i	i	i	i	i	nt	nt	nt	nt
O=C(O)c1csc(-n2nc(-c3ccccc3)cc2C(F)(F)F)n1	i	i	i	i	36	i	i	i	i
O=C(c1ccc(N2CCNCC2)cc1)c1cccnc1	i	i	i	i	16	i	i	i	43
N#Cc1cn(-c2cccc(C(F)(F)F)c2)c(=O)[nH]c1=O	i	nt	i	i	i	nt	nt	nt	nt
COc1ccc(C)cc1NC(=O)CCCN1C(=O)CN(C)C1=O	i	nt	nt	i	nt	nt	nt	nt	nt
Cc1ccc(S(=O)(=O)C(C#N)c2nc3ccccc3nc2N2CCN(C)CC2)cc1 (configuration not stated)	i	i	i	i	i	nt	nt	nt	nt
CCCc1cc(=O)oc2c3c(cc(OCC(=O)N4CCC[C@H]4C(=O)O)c12)OC(C)(C)CC3	i	i	i	i	45.4	i	70.7	i	50.3
COc1ccc(-c2n[nH]c(=S)n2-c2cc(OC)ccc2OC)cc1	i	i	i	i	i	nt	nt	nt	nt
COCC(C)NC(=O)c1cc2cccc([N+](=O)[O-])c2[nH]1 (configuration not stated)	i	i	i	i	21.2	i	39.1	i	23.2
